{"data": "Measured values from different studies", "observed": "cell growth or viability", "time": "72 h"}
{"SMILES": "O=C(O)c1ccc(NCc2cccc([N+](=O)[O-])c2)cc1", "cell line": "NCI-H69", "assay": "resazurin", "IC50": "> 100000 nM"}
{"SMILES": "CC(C)(C)c1cnc(CSc2cnc(NC(=O)C3CCN(C(=O)CCOCCN4Cc5cc6c(cc5C4)C(=O)N(C4CCC(=O)NC4=O)C6=O)CC3)s2)o1 (centres unmarked)", "cell line": "TC-71", "assay": "MTT", "IC50": "8.93 nM"}
{"SMILES": "C=CCn1c(=O)c2cnc(Nc3ccc(N4CCN(C)CC4)cc3)nc2n1-c1ccc2c(n1)[C@@](O)(CC)CC2", "cell line": "OVCAR-3", "assay": "ATP luminescence", "IC50": "295 nM"}
{"SMILES": "Cc1cc2c(C(N)=O)cccc2n1-c1nc(NCc2ccccc2)c2c(n1)NC(C)CC2 (centres unmarked)", "cell line": "RPMI-8226", "assay": "ATP luminescence", "IC50": "1300 nM"}
{"SMILES": "CC(C)(C)c1cnc(CSc2cnc(NC(=O)C3CCN(C(=O)CCCCCCCCCN4Cc5cc6c(cc5C4)C(=O)N(C4CCC(=O)NC4=O)C6=O)CC3)s2)o1 (centres unmarked)", "cell line": "TC-71", "assay": "MTT", "IC50": "71.7 nM"}
{"SMILES": "CONC(=O)Cc1c(C)n(-c2nc3c(c(NCc4ccccc4)n2)CCCN3)c2ccccc12", "cell line": "RPMI-8226", "assay": "ATP luminescence", "IC50": "8000 nM"}
{"SMILES": "CC(C)(C)c1cnc(CSc2cnc(NC(=O)C3CCN(C(=O)CCCCCCN4Cc5cc6c(cc5C4)C(=O)N(C4CCC(=O)NC4=O)C6=O)CC3)s2)o1 (centres unmarked)", "cell line": "TC-71", "assay": "MTT", "IC50": "9.58 nM"}
{"SMILES": "COc1cccc(CNc2ccc(C(=O)O)cc2)c1OC", "cell line": "NCI-H69", "assay": "resazurin", "IC50": "> 100000 nM"}
{"SMILES": "CC(C)(C)c1cnc(CSc2cnc(NC(=O)C3CCN(C(=O)CCCCCCCN4Cc5cc6c(cc5C4)C(=O)N(C4CCC(=O)NC4=O)C6=O)CC3)s2)o1 (centres unmarked)", "cell line": "TC-71", "assay": "MTT", "IC50": "8.52 nM"}
{"SMILES": "COc1cccc(CNc2ccc(C(=O)O)cc2)c1O", "cell line": "NCI-H69", "assay": "resazurin", "IC50": "> 100000 nM"}
{"SMILES": "CC(C)(C)c1cnc(CSc2cnc(NC(=O)C3CCN(C(=O)CCCCCCCCCCCN4Cc5cc6c(cc5C4)C(=O)N(C4CCC(=O)NC4=O)C6=O)CC3)s2)o1 (centres unmarked)", "cell line": "TC-71", "assay": "MTT", "IC50": "79.9 nM"}
{"SMILES": "Cc1cc2c(C(N)=O)cccc2n1-c1nc2c(c(NCc3ccccc3O)n1)CCCN2", "cell line": "RPMI-8226", "assay": "ATP luminescence", "IC50": "9800 nM"}
{"SMILES": "COc1cc(CNc2ccc(C(=O)O)cc2)ccc1O", "cell line": "NCI-H69", "assay": "resazurin", "IC50": "> 100000 nM"}
{"SMILES": "O=C1CCCC2=C1C(c1c(C(=O)O)[nH]c3ccccc13)c1c(ccc3ccccc13)O2 (centres unmarked)", "cell line": "3T3-L1", "assay": "MTT", "IC50": "24.1 µg/mL"}
{"SMILES": "CONC(=O)c1cccc2c1cc(C)n2-c1nc2c(c(NCc3ccccc3)n1)CCCN2", "cell line": "RPMI-8226", "assay": "ATP luminescence", "IC50": "500 nM"}
{"SMILES": "O=C(O)c1ccc(NCc2ccc(Br)cc2)cc1", "cell line": "NCI-H69", "assay": "resazurin", "IC50": "> 100000 nM"}
{"SMILES": "Cc1cc2c(C(N)=O)cccc2n1-c1nc2c(c(NCc3ccccn3)n1)CCCN2", "cell line": "RPMI-8226", "assay": "ATP luminescence", "IC50": "1400 nM"}
{"SMILES": "CC(C)(C)c1cnc(CSc2cnc(NC(=O)C3CCN(C(=O)CCCCCCCCCCN4Cc5cc6c(cc5C4)C(=O)N(C4CCC(=O)NC4=O)C6=O)CC3)s2)o1 (centres unmarked)", "cell line": "TC-71", "assay": "MTT", "IC50": "71.8 nM"}
{"SMILES": "Cc1cc2c(C(N)=O)cccc2n1-c1nc2c(c(OCc3ccccc3)n1)CCCN2", "cell line": "RPMI-8226", "assay": "ATP luminescence", "IC50": "4500 nM"}
{"SMILES": "O=C(O)c1ccc(NCc2cccc(C(F)(F)F)c2)cc1", "cell line": "NCI-H69", "assay": "resazurin", "IC50": "> 100000 nM"}
